Test results published in ChEMBL document CHEMBL4257556, “Novel 1,3,4-thiadiazole-chalcone hybrids containing catechol moiety: synthesis, antioxidant activity, cytotoxicity and DNA interaction studies” (Medchemcomm, 2018).
The source made the active and inactive calls. No cut-off for these calls is given here.

Key:
[1] = Antioxidant activity assessed as DPPH free radical scavenging activity after 30 mins; type: functional
Outline: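 DPPH (0.05 mM in methanol) mixed with equal volume of compound (DMSO solution diluted in methanol), kept in dark at room temperature 30 min; absorbance at 517 nm, methanol control, ascorbic acid positive control. IC50 = concentration giving 50% of maximum scavenging; mean ± SD of independent triplicate experiments.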

HeLa [2] = assay: Prooxidant activity in human HeLa cells assessed as increase in H2O2-induced reactive oxygen species at 10 uM preincubated for 24 hrs followed by H2O2 addition and measured after 30 mins by dichlorofluorescein dye-based flow cytometric method; type: functional, cell-based
Outline: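 HeLa cells pretreated 24 h with 10 μM compound, washed, loaded with 30 μM DCFH-DA in PBS 45 min at 37 °C. One portion read directly (endogenous ROS); other portion exposed to 10 mM H2O2 30 min at 37 °C. DCF green fluorescence by flow cytometry, 20 000 events per sample; mean ± SD of two independent experiments.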

HeLa [3] = assay: Cytotoxicity against human HeLa cells assessed as decrease in cell survival after 72 hrs by MTT assay; type: functional, cell-based
Outline: (§1)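 HeLa (2000/well), A549 and MRC-5 (5000/well) seeded 20 h before treatment; HL-60 (7000/well) 2 h before. Five concentrations (6.25–100 μM or 3.125–50 μM) from 5 mM DMSO stocks, final DMSO ≤1%, 72 h; survival by MTT. Cisplatin positive control; three independent experiments in triplicate.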

HL-60 = assay: Cytotoxicity against human HL60 cells assessed as decrease in cell survival after 72 hrs by MTT assay; type: functional, cell-based; conditions: HL-60, 72 h; outline: as §1
A549 = assay: Cytotoxicity against human A549 cells assessed as decrease in cell survival after 72 hrs by MTT assay; type: functional, cell-based; conditions: A549, 72 h; outline: as §1
MRC5 [4] = assay: Cytotoxicity against human MRC5 cells assessed as decrease in cell survival after 72 hrs by MTT assay; type: cell-based; conditions: MRC5, 72 h; outline: as §1
HeLa [5] = assay: Cell cycle arrest in human HeLa cells assessed as accumulation at sub-G1 phase at IC50 and 2 times IC50 after 24 hrs by propidium iodide staining-based flow cytometric method; type: functional
Outline: (§2)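 HeLa cells treated 24 h at IC50 or 2×IC50 (from 72 h assay), fixed in 70% ethanol, stored at –20 °C ≥1 week, RNase A 30 min 37 °C, propidium iodide stained; flow cytometry, 10 000 gated events. Mean ± SD of three independent experiments; one-way ANOVA with Dunnett's post-test, p < 0.05.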

HeLa [6] = assay: Cell cycle arrest in human HeLa cells assessed as accumulation at G2/M phase at 2 times IC50 after 24 hrs by propidium iodide staining-based flow cytometric method; type: functional; outline: as §2
HeLa [7] = assay: Cell cycle arrest in human HeLa cells assessed as decrease in cell levels at G1 phase at 2 times IC50 after 24 hrs by propidium iodide staining-based flow cytometric method; type: functional; outline: as §2
HeLa [8] = assay: Cell cycle arrest in human HeLa cells assessed as accumulation at sub-G1 phase at 2 times IC50 after 24 hrs in presence of caspase-3 inhibitor Z-DEVD-FMK by propidium iodide-staining based flow cytometric method; type: functional
Outline: (§3)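 HeLa cells pretreated 2 h with 40 μM peptide caspase inhibitor (Z-DEVD-FMK caspase-3, Z-IETD-FMK caspase-8 or Z-LEHD-FMK caspase-9), then exposed to 2×IC50 compound; subG1 fraction by propidium iodide flow cytometry, compared with samples lacking inhibitor.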

HeLa [9] = assay: Cell cycle arrest in human HeLa cells assessed as accumulation at sub-G1 phase at 2 times IC50 after 24 hrs in presence of caspase-9 inhibitor Z-LEHD-FMK by propidium iodide-staining based flow cytometric method; type: functional; outline: as §3
HeLa [10] = assay: Cell cycle arrest in human HeLa cells assessed as accumulation at sub-G1 phase at 2 times IC50 after 24 hrs in presence of caspase-8 inhibitor Z-IETD-FMK by propidium iodide-staining based flow cytometric method; type: functional; outline: as §3
HeLa [11] = assay: Downregulation of MMP2 gene expression in human HeLa cells at 10 uM after 24 hrs by RT-qPCR method; type: functional, cell-based
HeLa [12] = assay: Downregulation of TIMP3 gene expression in human HeLa cells at 10 uM after 24 hrs by RT-qPCR method; type: functional, cell-based
HeLa [13] = assay: Upregulation of MMP9 gene expression in human HeLa cells at 10 uM after 24 hrs by RT-qPCR method; type: functional, cell-based
HeLa [14] = assay: Downregulation of VEGFA gene expression in human HeLa cells at 10 uM after 24 hrs by RT-qPCR method; type: functional, cell-based
HeLa [15] = assay: Downregulation of miR-21 expression in human HeLa cells at 10 uM after 24 hrs by RT-qPCR method; type: functional, cell-based
HeLa [16] = assay: Downregulation of miR-155 expression in human HeLa cells at 10 uM after 24 hrs by RT-qPCR method; type: functional, cell-based
HeLa [17] = assay: Downregulation of miR-133b expression in human HeLa cells at 10 uM after 24 hrs by RT-qPCR method; type: functional, cell-based
HeLa [18] = assay: Upregulation of miR-206 expression in human HeLa cells at 10 uM after 24 hrs by RT-qPCR method; type: functional, cell-based
Calf thymus DNA [19] = assay: Binding affinity to calf thymus DNA at 10 to 40 uM after 90 mins by UV/visible spectrophotometric analysis; type: nucleic-acid assay; conditions: Bos taurus
Outline: (§4)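 CT-DNA stock in 10 mM Tris-HCl pH 7.9 (A260/A280 1.89–2.01; concentration from ε260 6600 M–1 cm–1). Compound (10, 20 or 40 μM) plus CT-DNA (95 μM) in 40 mM bicarbonate pH 8.4, 37 °C 90 min; spectra 200–800 nm. Hyper/hypochromism at 259 nm from bound versus summed free compound and DNA extinction; triplicate.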

Calf thymus DNA [20] = assay: Binding affinity to calf thymus DNA assessed as hypochromism at 10 to 20 uM after 90 mins by UV/visible spectrophotometric analysis; type: nucleic-acid assay; conditions: Bos taurus; outline: as §4
Calf thymus DNA [21] = assay: Binding affinity to calf thymus DNA assessed as hypochromism at 40 uM after 90 mins by UV/visible spectrophotometric analysis; type: nucleic-acid assay; conditions: Bos taurus; outline: as §4
Calf thymus DNA [22] = assay: Binding affinity to calf thymus DNA after 90 mins by spectroscopic titration method; type: nucleic-acid assay; conditions: Bos taurus
Outline: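 Compound fixed at 40 μM titrated with CT-DNA (2.2–13 × 10–5 M) in 40 mM bicarbonate pH 8.4 after 90 min at 37 °C; absorbance at 259 nm per DNA level. Kb from slope/intercept ratio of [DNA]/(εa–εf) versus [DNA] plot; triplicate assays.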

Calf thymus DNA [23] = assay: Displacement of Hoechst 33258 from calf thymus DNA assessed as fluorescence intensity of compound-DNA complex at 22 uM by fluorescence spectrophotometric analysis relative to control; type: nucleic-acid assay; conditions: Bos taurus
Outline: (§5)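 CT-DNA 100 μM (per phosphate) in 40 mM bicarbonate pH 8.4 pretreated 20 min with Hoechst 33258 (28 μM final), then compound added stepwise. Excitation 350 nm, emission 390–550 nm, read at 444 nm, 10 nm slits; H–DNA as control. Quenching constant K by Stern–Volmer, I0/I versus r = [compound]/[DNA]; triplicate.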

Calf thymus DNA [24] = assay: Displacement of Hoechst 33258 from calf thymus DNA assessed as quenching constant by fluorescence spectrophotometric analysis; type: nucleic-acid assay; conditions: Bos taurus; outline: as §5
MRC5 [25] = assay: Induction of DNA damage in human MRC5 cells assessed as formation of DNA breaks at 25 uM after 24 hrs by comet assay relative to control; type: functional
Outline: (§6)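 MRC-5 cells exposed 24 h to 3.125–25 μM compound; DNA damage scored as % tail DNA (tail intensity) by comet assay. PBS negative control; H2O2 50 μM 5 min in-gel positive control. Triplicate, repeated twice; mean ± SD.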

MRC5 [26] = assay: Induction of DNA damage in human MRC5 cells assessed as formation of DNA breaks after 24 hrs by comet assay; type: functional, cell-based; outline: as §6
DNA [27] = assay: Induction of Escherichia coli pUC19 DNA cleavage at 0.05 to 0.4 mM after 90 mins by agarose gel electrophoresis method; type: nucleic-acid assay
Outline: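 Plasmid pUC19 (from E. coli XL1 blue; 460 ng, 12 nM) incubated with compound (0.05–0.4 mM; from 2 mM DMSO stock) in 20 μL 40 mM bicarbonate pH 8.4 at 37 °C for 90 min; 1% agarose gel in TAE at 80 V, ethidium bromide staining, UV at 312 nm; supercoiled/nicked/linear forms scored.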

DNA [28] = assay: Reversal of Fe2+-induced Escherichia coli pUC19 DNA cleavage at 1:1 compound to Fe2+ mole ratio after 90 mins by agarose gel electrophoresis method; type: functional
Outline: (§7)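 Compound (4 μL of 2 mM) preincubated with FeSO4 (1 or 2 μL of 8 mM; compound:Fe 1:1 or 1:2) in bicarbonate buffer 60 min at 37 °C, then pUC19 added for another 90 min; products resolved on 1% agarose gel, ethidium bromide stained.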

DNA [29] = assay: Reversal of Fe2+-induced Escherichia coli pUC19 DNA cleavage at 1:2 compound to Fe2+ mole ratio after 90 mins by agarose gel electrophoresis method; type: functional; outline: as §7

With `O=C(/C=C/c1ccc(C(=O)Nc2nnc(-c3ccc(O)c(O)c3)s2)cc1)c1ccccc1` the IC50 [1] was 12 µM, the Activity (HeLa [2]) was “Active” and the IC50 (HeLa [3]) was 9.37 µM. The IC50 (HL-60) was 8.4 µM, the IC50 (A549) was 42.8 µM and the IC50 (MRC5 [4]) was 36 µM. For the same compound, the Activity (HeLa [5]) was “Active”, the Activity (HeLa [6]) was “Active” and the Activity (HeLa [7]) was “Active”. For the same compound, the Activity (HeLa [8]) was “inactive”, the Activity (HeLa [9]) was “inactive” and the Activity (HeLa [10]) was “inactive”. For the same compound, the Activity (HeLa [11]) was “Active”, the Activity (HeLa [12]) was “Active” and the Activity (HeLa [13]) was “Active”. The Activity (HeLa [14]) was “inactive”, the Activity (HeLa [15]) was “Active” and the Activity (HeLa [16]) was “Active”. For the same compound, the Activity (HeLa [17]) was “Active”, the Activity (HeLa [18]) was “Active” and the Activity (Calf thymus DNA [19]) was “Active”. The Activity (Calf thymus DNA [20]) was 13%, the Activity (Calf thymus DNA [21]) was “inactive” and the Kb (Calf thymus DNA [22]) was 1.09 ×10³ /M. The Activity (Calf thymus DNA [23]) was 58%, the K (Calf thymus DNA [24]) was 3.3 and the Activity (MRC5 [25]) was 45%. For the same compound, the Activity (MRC5 [26]) was “Dose-dependent effect”, the Activity (DNA [27]) was “inactive” and the Activity (DNA [28]) was “Active”. The Activity (DNA [29]) was “Active”.
